Measurements: ChEMBL document CHEMBL1143064, “Novel 9a-carbamoyl- and 9a-thiocarbamoyl-3-decladinosyl-6-hydroxy and 6-methoxy derivatives of 15-membered macrolides” (Bioorg Med Chem, 2007)
≈ marks a conversion by molar mass, not a printed value.

What was measured:
Staphylococcus aureus [1] = assay: Antibacterial activity against Staphylococcus aureus-M after 24 hrs by microdilution method; assay type: functional
Summary of the method: (§1)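 Broth microdilution in Mueller–Hinton medium run on an automated liquid handler. Compounds dissolved in DMF (5 mg/ml stock) and tested in medium from 64 to 0.125 µg/ml. Plates incubated 24 h at 37 °C, then growth read as absorbance at 600 nm. MIC taken as the concentration giving 90% growth inhibition.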

Staphylococcus aureus [2] = assay: Antibacterial activity against Staphylococcus aureus-cMLS after 24 hrs by microdilution method; assay type: functional; summary of the method: as §1
Streptococcus pneumoniae [3] = assay: Antibacterial activity against Streptococcus pneumoniae after 24 hrs by microdilution method; assay type: functional; summary of the method: as §1
Streptococcus pneumoniae [4] = assay: Antibacterial activity against Streptococcus pneumoniae-M after 24 hrs by microdilution method; assay type: functional; summary of the method: as §1
Streptococcus pyogenes [5] = assay: Antibacterial activity against Streptococcus pyogenes after 24 hrs by microdilution method; assay type: functional; summary of the method: as §1
Streptococcus pyogenes [6] = assay: Antibacterial activity against Streptococcus pyogenes-M after 24 hrs by microdilution method; assay type: functional; summary of the method: as §1
Haemophilus influenzae = assay: Antibacterial activity against Haemophilus influenzae after 24 hrs by microdilution method; assay type: functional; summary of the method: as §1
Saccharomyces cerevisiae = assay: Toxicity against Saccharomyces cerevisiae; assay type: organism-based; settings: in vivo
Summary of the method: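 Yeast used as a surrogate for eukaryotic cell toxicity. Microdilution in Mueller–Hinton medium with compound from a DMF stock (5 mg/ml), final range 64 to 0.125 µg/ml. Incubated 24 h at 37 °C, with optical density read at 600 nm. MIC defined as the concentration inhibiting growth by 90%.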

SMILES | MIC (Staphylococcus aureus [1]) | MIC (Staphylococcus aureus [2]) | MIC (Streptococcus pneumoniae [3]) | MIC (Streptococcus pneumoniae [4]) | MIC (Streptococcus pyogenes [5]) | MIC (Streptococcus pyogenes [6]) | MIC (Haemophilus influenzae) | Activity (Saccharomyces cerevisiae)
CC[C@H]1OC(=O)[C@H](C)[C@@H](OC(=O)Cc2ccc([N+](=O)[O-])cc2)[C@H](C)[C@@H](O[C@@H]2O[C@H](C)C[C@H](N(C)C)[C@H]2O)[C@](C)(O)C[C@@H](C)CN(C(=O)Nc2ccc(Cl)cc2Cl)[C@H](C)[C@@H](O)[C@]1(C)O | 32 µg/mL (≈ 34.5 µM) | 32 µg/mL (≈ 34.5 µM) | 2 µg/mL (≈ 2.16 µM) | 4 µg/mL (≈ 4.31 µM) | 4 µg/mL (≈ 4.31 µM) | 32 µg/mL (≈ 34.5 µM) | 32 µg/mL (≈ 34.5 µM) | Non-toxic
CC[C@H]1OC(=O)[C@H](C)[C@@H](O)[C@H](C)[C@@H](O[C@@H]2O[C@H](C)C[C@H](N(C)C)[C@H]2O)[C@](C)(O)C[C@@H](C)CN(C(=S)NCc2ccccc2)[C@H](C)[C@@H](O)[C@]1(C)O | > 64 µg/mL | > 64 µg/mL | > 64 µg/mL | > 64 µg/mL | > 64 µg/mL | > 64 µg/mL | > 64 µg/mL | Non-toxic
CC[C@H]1OC(=O)[C@H](C)C(=O)[C@H](C)[C@@H](O[C@@H]2O[C@H](C)C[C@H](N(C)C)[C@H]2O)[C@](C)(OC)C[C@@H](C)CN(C(=O)NC(C)C)[C@H](C)[C@@H](O)[C@]1(C)O | > 64 µg/mL | > 64 µg/mL | 8 µg/mL (≈ 11.9 µM) | > 64 µg/mL | 16 µg/mL (≈ 23.7 µM) | > 64 µg/mL | > 64 µg/mL | Non-toxic
CC[C@H]1OC(=O)/C(C)=C\[C@H](C)[C@@H](O[C@@H]2O[C@H](C)C[C@H](N(C)C)[C@H]2O)[C@](C)(OC)C[C@@H](C)CN(C(=O)NC(C)C)[C@H](C)[C@@H](O)[C@]1(C)O | > 64 µg/mL | > 64 µg/mL | 8 µg/mL (≈ 12.2 µM) | > 64 µg/mL | 16 µg/mL (≈ 24.3 µM) | > 64 µg/mL | > 64 µg/mL | Non-toxic
CC[C@H]1OC(=O)[C@H](C)[C@@H](O)[C@H](C)[C@@H](O[C@@H]2O[C@H](C)C[C@H](N(C)C)[C@H]2O)[C@](C)(O)C[C@@H](C)CN(C(=O)NC(C)(C)C)[C@H](C)[C@@H](O)[C@]1(C)O | > 64 µg/mL | > 64 µg/mL | > 64 µg/mL | > 64 µg/mL | > 64 µg/mL | > 64 µg/mL | > 64 µg/mL | Non-toxic
CC[C@H]1OC(=O)[C@H](C)[C@@H](O)[C@H](C)[C@@H](O[C@@H]2O[C@H](C)C[C@H](N(C)C)[C@H]2O)[C@](C)(O)C[C@@H](C)CN(C(=O)Nc2cccc(C(F)(F)F)c2)[C@H](C)[C@@H](O)[C@]1(C)O | > 64 µg/mL | > 64 µg/mL | > 64 µg/mL | > 64 µg/mL | > 64 µg/mL | > 64 µg/mL | > 64 µg/mL | Non-toxic
CC[C@H]1OC(=O)[C@H](C)[C@@H](O)[C@H](C)[C@@H](O[C@@H]2O[C@H](C)C[C@H](N(C)C)[C@H]2O)[C@](C)(O)C[C@@H](C)CN(C(=S)Nc2cccc(C(F)(F)F)c2)[C@H](C)[C@@H](O)[C@]1(C)O | > 64 µg/mL | > 64 µg/mL | > 64 µg/mL | > 64 µg/mL | > 64 µg/mL | > 64 µg/mL | > 64 µg/mL | Non-toxic
CC[C@H]1OC(=O)[C@H](C)[C@@H](O)[C@H](C)[C@@H](O[C@@H]2O[C@H](C)C[C@H](N(C)C)[C@H]2O)[C@](C)(O)C[C@@H](C)CN(C(=O)NC(C)C)[C@H](C)[C@@H](O)[C@]1(C)O | > 64 µg/mL | > 64 µg/mL | > 64 µg/mL | > 64 µg/mL | > 64 µg/mL | > 64 µg/mL | > 64 µg/mL | Non-toxic
CC[C@H]1OC(=O)[C@H](C)[C@@H](O)[C@H](C)[C@@H](O[C@@H]2O[C@H](C)C[C@H](N(C)C)[C@H]2O)[C@](C)(O)C[C@@H](C)CN(C(=O)NCc2ccccc2)[C@H](C)[C@@H](O)[C@]1(C)O | > 64 µg/mL | > 64 µg/mL | > 64 µg/mL | > 64 µg/mL | > 64 µg/mL | > 64 µg/mL | > 64 µg/mL | Non-toxic
CC[C@H]1OC(=O)[C@H](C)[C@@H](O[C@H]2C[C@@](C)(OC)[C@@H](O)[C@H](C)O2)[C@H](C)[C@@H](O[C@@H]2O[C@H](C)C[C@H](N(C)C)[C@H]2O)[C@](C)(OC)C[C@@H](C)CN[C@H](C)[C@@H](O)[C@]1(C)O | > 64 µg/mL | > 64 µg/mL | 0.5 µg/mL (≈ 0.668 µM) | 16 µg/mL (≈ 21.4 µM) | 1 µg/mL (≈ 1.34 µM) | 16 µg/mL (≈ 21.4 µM) | 8 µg/mL (≈ 10.7 µM) | Non-toxic
C=CCNC(=S)N1C[C@H](C)C[C@@](C)(O)[C@H](O[C@@H]2O[C@H](C)C[C@H](N(C)C)[C@H]2O)[C@@H](C)[C@H](O)[C@@H](C)C(=O)O[C@H](CC)[C@@](C)(O)[C@H](O)[C@H]1C | > 64 µg/mL | > 64 µg/mL | > 64 µg/mL | > 64 µg/mL | > 64 µg/mL | > 64 µg/mL | > 64 µg/mL | Non-toxic
CC[C@H]1OC(=O)[C@H](C)[C@@H](O)[C@H](C)[C@@H](O[C@@H]2O[C@H](C)C[C@H](N(C)C)[C@H]2O)[C@](C)(OC)C[C@@H](C)CN(C(=O)NC(C)C)[C@H](C)[C@@H](O)[C@]1(C)O | > 64 µg/mL | > 64 µg/mL | 32 µg/mL (≈ 47.3 µM) | > 64 µg/mL | > 64 µg/mL | > 64 µg/mL | > 64 µg/mL | Non-toxic
CC[C@H]1OC(=O)[C@H](C)C2(O)O[C@@](C)(C[C@@H](C)CN(C(=O)NC(C)C)[C@H](C)[C@@H](O)[C@]1(C)O)[C@H](O[C@@H]1O[C@H](C)C[C@H](N(C)C)[C@H]1O)[C@H]2C | > 64 µg/mL | > 64 µg/mL | > 64 µg/mL | > 64 µg/mL | > 64 µg/mL | > 64 µg/mL | > 64 µg/mL | Non-toxic
CC[C@H]1OC(=O)[C@H](C)C2(O)O[C@@](C)(C[C@@H](C)CN(C(=O)Nc3ccc(Cl)cc3Cl)[C@H](C)[C@@H](O)[C@]1(C)O)[C@H](O[C@@H]1O[C@H](C)C[C@H](N(C)C)[C@H]1O)[C@H]2C | > 64 µg/mL | > 64 µg/mL | > 64 µg/mL | > 64 µg/mL | > 64 µg/mL | > 64 µg/mL | > 64 µg/mL | Non-toxic
CC[C@H]1OC(=O)[C@H](C)C(=O)[C@H](C)[C@@H](O[C@@H]2O[C@H](C)C[C@H](N(C)C)[C@H]2O)[C@](C)(OC)C[C@@H](C)CN(C(=O)Nc2ccc(Cl)cc2Cl)[C@H](C)[C@@H](O)[C@]1(C)O | > 64 µg/mL | > 64 µg/mL | 8 µg/mL (≈ 10.3 µM) | 8 µg/mL (≈ 10.3 µM) | 16 µg/mL (≈ 20.6 µM) | > 64 µg/mL | > 64 µg/mL | Non-toxic
CC[C@H]1OC(=O)/C(C)=C\[C@H](C)[C@@H](O[C@@H]2O[C@H](C)C[C@H](N(C)C)[C@H]2O)[C@](C)(OC)C[C@@H](C)CN(C(=O)Nc2ccc(Cl)cc2Cl)[C@H](C)[C@@H](O)[C@]1(C)O | > 64 µg/mL | > 64 µg/mL | 8 µg/mL (≈ 10.5 µM) | 16 µg/mL (≈ 21 µM) | 32 µg/mL (≈ 42.1 µM) | > 64 µg/mL | > 64 µg/mL | Non-toxic
CC[C@H]1OC(=O)[C@H](C)C2O[C@@](C)(C[C@@H](C)CN(C(=O)NC(C)C)[C@H](C)[C@@H](O)[C@]1(C)O)[C@H](O[C@@H]1O[C@H](C)C[C@H](N(C)C)[C@H]1O)[C@H]2C | > 64 µg/mL | > 64 µg/mL | > 64 µg/mL | > 64 µg/mL | > 64 µg/mL | > 64 µg/mL | > 64 µg/mL | Non-toxic
CC[C@H]1OC(=O)[C@H](C)[C@@H](O)[C@H](C)[C@@H](O[C@@H]2O[C@H](C)C[C@H](N(C)C)[C@H]2O)[C@](C)(O)C[C@@H](C)CN(C(=O)Nc2ccc(Cl)cc2Cl)[C@H](C)[C@@H](O)[C@]1(C)O | > 64 µg/mL | > 64 µg/mL | > 64 µg/mL | > 64 µg/mL | > 64 µg/mL | > 64 µg/mL | > 64 µg/mL | Non-toxic
CC[C@H]1OC(=O)[C@H](C)[C@@H](O)[C@H](C)[C@@H](O[C@@H]2O[C@H](C)C[C@H](N(C)C)[C@H]2O)[C@](C)(O)C[C@@H](C)CN(C(=O)Nc2ccccc2C(F)(F)F)[C@H](C)[C@@H](O)[C@]1(C)O | > 64 µg/mL | > 64 µg/mL | > 64 µg/mL | > 64 µg/mL | > 64 µg/mL | > 64 µg/mL | > 64 µg/mL | Non-toxic
CC[C@H]1OC(=O)[C@H](C)[C@@H](O)[C@H](C)[C@@H](O[C@@H]2O[C@H](C)C[C@H](N(C)C)[C@H]2O)[C@](C)(OC)C[C@@H](C)CN(C(=O)Nc2ccc(Cl)cc2Cl)[C@H](C)[C@@H](O)[C@]1(C)O | > 64 µg/mL | > 64 µg/mL | > 64 µg/mL | > 64 µg/mL | > 64 µg/mL | > 64 µg/mL | > 64 µg/mL | Non-toxic
CC[C@H]1OC(=O)[C@H](C)C2O[C@@](C)(C[C@@H](C)CN(C(=O)Nc3ccc(Cl)cc3Cl)[C@H](C)[C@@H](O)[C@]1(C)O)[C@H](O[C@@H]1O[C@H](C)C[C@H](N(C)C)[C@H]1O)[C@H]2C | > 64 µg/mL | > 64 µg/mL | > 64 µg/mL | > 64 µg/mL | > 64 µg/mL | > 64 µg/mL | > 64 µg/mL | Non-toxic
CC[C@H]1OC(=O)[C@H](C)[C@@H](O[C@H]2C[C@@](C)(OC)[C@@H](O)[C@H](C)O2)[C@H](C)[C@@H](O[C@@H]2O[C@H](C)C[C@H](N(C)C)[C@H]2O)[C@](C)(O)C[C@@H](C)C(=O)[C@H](C)[C@@H](O)[C@]1(C)O [ERYTHROMYCIN] | > 64 µg/mL | > 64 µg/mL | 0.125 µg/mL (≈ 0.17 µM) | 8 µg/mL (≈ 10.9 µM) | 0.125 µg/mL (≈ 0.17 µM) | 8 µg/mL (≈ 10.9 µM) | 4 µg/mL (≈ 5.45 µM) | 
